# B2AR ag = beta2AR agonists driving receptor internalization, primary screen, cell-based, FAP fluorogen, flow cytometry. Beta-2 adrenergic receptor (Homo sapiens), P07550. Am2.2-beta2AR cells. response, % (concentration not given with the values). 340,000 compounds, 0.43% hits;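 active means response above a set limit, near 3 SD of response in nonfluorescent compounds, cut at about 42% in these data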
# APJ agonist = agonists of human apelin receptor APJ, primary screen, CHO-K1 cells, PathHunter beta-arrestin, luminescence. 0% DMSO wells, 100% apelin. 330,000 compounds, 0.11% hits. P35414. activation, % at 20 µM;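 active means activation more than six SD over the plate average, tested at 20 µM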
#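 assay system = CHO-K1 APJ beta-arrestin complementation cell line | input = cell density 1000 per well | dosing = compound 20 µM once, DMSO 1% | timing = compound 90 min 25 °C, reagent 1 h | measured by = luminescence from split beta-galactosidase complementation, Galacton Star/Emerald II substrate | read-out basis = APJ agonist activity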
# APJ antagonist = antagonists of human apelin receptor APJ, primary screen, CHO-K1 cells, beta-arrestin complementation, luminescence; P35414; inhibition, % at 20 µM; 330,000 compounds, 0.32% hits;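 active means inhibition above about 40% at 20 µM, limit read from the data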;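 further: cells challenged with 10 nM apelin-13 agonist together with compound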
# PfGluPho inh = PfG6PD enzyme inhibitors, primary screen, biochemical, fluorescence intensity, uHTS; glucose-6-phosphate dehydrogenase-6-phosphogluconolactonase (Plasmodium falciparum 3D7); PfGluPho enzyme, NADPH resazurin-diaphorase fluorescence; inhibition, % at 20 µM; 350,000 compounds, 0.78% hits; AID 504690, 2011;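 active means inhibition reaching at least a set limit at 20 µM in the primary screen, cut at about 59% in these data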
# CXCR6 inh = CXCR6 receptor inhibitors, primary screen, cell-based, beta-arrestin, luminescence, CHO-K1 PathHunter, 1536-well; C-X-C chemokine receptor type 6 (Homo sapiens), O00574; inhibition, % at 20 µM; 360,000 compounds, 0.36% hits; AID 602244, 2012; in the data active means inhibition above about 34%, passing the limit was not always enough;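 further: antagonist mode with CXCL16 agonist at 10 nM final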
# Target sequence (O00574 whole entry, looked up): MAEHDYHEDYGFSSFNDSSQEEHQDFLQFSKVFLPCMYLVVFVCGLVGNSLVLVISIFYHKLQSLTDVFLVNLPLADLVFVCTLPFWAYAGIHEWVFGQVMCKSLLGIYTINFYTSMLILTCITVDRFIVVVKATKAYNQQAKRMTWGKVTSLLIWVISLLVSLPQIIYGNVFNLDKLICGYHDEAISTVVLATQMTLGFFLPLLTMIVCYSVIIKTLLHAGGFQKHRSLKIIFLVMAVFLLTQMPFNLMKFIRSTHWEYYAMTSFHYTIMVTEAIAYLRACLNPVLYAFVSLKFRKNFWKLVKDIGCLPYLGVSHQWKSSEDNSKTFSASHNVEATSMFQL
# CCR6 antag = CCR6 receptor antagonists, primary screen, cell-based, CHO-K1, luminescence, beta-arrestin, uHTS. C-C chemokine receptor type 6 (Homo sapiens), P51684. CHO-K1 CCR6 PathHunter beta-arrestin, CCL20-stimulated. inhibition, % at 20 µM. 340,000 compounds, 0.49% hits. AID 493098, 2011;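 active means compounds whose inhibition of the agonist-driven luminescence signal at 20 µM reaches about 50%, limit read from the data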;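 further: cells stimulated with CCL20 at 14 nM final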
# Target sequence (P51684 whole entry, looked up): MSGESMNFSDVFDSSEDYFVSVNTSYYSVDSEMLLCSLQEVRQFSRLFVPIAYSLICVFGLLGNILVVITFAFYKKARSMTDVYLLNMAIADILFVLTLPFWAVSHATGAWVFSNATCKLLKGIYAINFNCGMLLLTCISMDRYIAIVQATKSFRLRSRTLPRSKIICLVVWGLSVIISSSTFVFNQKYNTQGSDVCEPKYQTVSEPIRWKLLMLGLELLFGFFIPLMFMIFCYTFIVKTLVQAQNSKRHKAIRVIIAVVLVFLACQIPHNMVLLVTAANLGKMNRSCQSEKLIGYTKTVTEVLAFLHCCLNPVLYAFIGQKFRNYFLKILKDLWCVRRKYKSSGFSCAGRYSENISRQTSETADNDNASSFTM
# PfG6PD confirm = PfG6PD inhibitors, hit retest, confirmation, biochemical, fluorescence intensity, single concentration | 2,400 compounds, 34% hits | recombinant PfGluPho, NADPH-diaphorase-resazurin fluorescence | shares compounds with PfGluPho inh | inhibition, % at 20 µM;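 active means inhibition of at least 50% at 20 µM in any single replicate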
# Diaphorase 10uM = diaphorase inhibitors and chemical oxidizers, confirmation, counter-screen for P. falciparum G6PD inhibitor project, biochemical, fluorescence intensity, 10 µM NADPH; shares compounds with PfGluPho inh; diaphorase-coupled resazurin reduction, NADPH 10 uM; inhibition, % at 20 µM; 820 compounds, 39% hits; AID 504862, 2011;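 active means average inhibition reaching 50% or more with the compound at 20 µM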;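 further: resorufin red fluorescence formed as diaphorase reduces resazurin using NADPH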
# Diaph ctr 30uM = diaphorase inhibitors and chemical oxidizers, confirmation, counter-screen for P. falciparum G6PD inhibitor project, biochemical, fluorescence intensity, 30 µM NADPH; 820 compounds, 29% hits; inhibition, % at 20 µM; Diaphorase/resazurin coupled assay, resorufin fluorescence; shares compounds with PfGluPho inh;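 active means inhibition averaging 50% or more, tested at 20 µM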
# CXCR6 antag conf = CXCR6 receptor antagonists, confirmation, cell-based, single concentration, beta-arrestin, luminescence; AID 602409, 2012; CHO-K1 CXCR6 PathHunter beta-arrestin; inhibition, % at 20 µM; shares compounds with CXCR6 inh; 700 compounds, 65% hits;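 active means mean inhibition over four retests above 40%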;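 further: receptor stimulated with 10 nM CXCL16 agonist; beta-galactosidase fragment complementation upon beta-arrestin recruitment to receptor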
# Hits are given with their value; n = inactive; x = not tested or not shown. This is a sample that favours compounds with a hit; in the whole collection about 1.7% have one here.
SMILES,B2AR ag,APJ agonist,APJ antagonist,PfGluPho inh,CXCR6 inh,CCR6 antag,PfG6PD confirm,others
Cc1cc(C)c2c(=O)n(CC(=O)Nc3ccc(Cl)cc3)sc2n1,n,n,n,112,65,n,96,Diaphorase 10uM=n;Diaph ctr 30uM=n;CXCR6 antag conf=n
CC(C)c1nc(C#N)c(NCCCn2ccnc2)o1,n,n,n,n,n,n,x,
CCc1ccc(OCC(=O)N/N=C/c2cc([N+](=O)[O-])ccc2N2CCOCC2)cc1,n,n,n,96,n,n,56,Diaphorase 10uM=n;Diaph ctr 30uM=n
Cc1cc(C(=O)Cn2nnc3ccccc3c2=O)c(C)n1-c1ccccc1F,n,n,n,65,n,n,n,
COc1ccc(-n2c(C)cc(C(=O)Cn3nnc4ccccc4c3=O)c2C)cc1,n,n,n,n,n,n,x,
CCC(C)N(C(=O)CSc1nc(C)c(C)c(C)c1C#N)C1CCS(=O)(=O)C1 (stereo unspecified),n,n,n,n,n,n,x,
CCOC(=O)C1C(=O)NC(SCC(=O)Nc2nccs2)=C(C#N)C1c1ccccc1OCC (stereo unspecified),n,n,n,70,n,n,n,
O=C1CCC[C@@H]2[C@@H](Cc3ccccc3)[C@H](N3CCN(c4ccccc4)CC3)C[C@@H]3CCN1[C@@H]32,n,x,x,107,n,n,56,Diaphorase 10uM=60;Diaph ctr 30uM=n
CC(OC(=O)C1=COCCO1)C(=O)c1ccc(C(C)(C)C)cc1 (stereo unspecified),n,n,n,n,n,n,x,
C/C(=N\Nc1ccc(Cl)c(C(=O)O)c1)c1ccccn1,n,n,n,n,n,n,x,
O=C(CSc1ccc(Cl)cc1)N/N=C/c1ccc([N+](=O)[O-])o1,n,n,n,110,n,n,82,Diaphorase 10uM=81;Diaph ctr 30uM=66
CC(=O)c1ccc(-n2c(-c3cc(-c4ccco4)[nH]n3)n[nH]c2=S)cc1,n,n,n,n,n,n,x,
Nc1ccc(CNC(=O)OCC2c3ccccc3-c3ccccc32)cc1,n,n,n,117,n,n,74,Diaphorase 10uM=65;Diaph ctr 30uM=56
COc1ccccc1-c1nnc(SCC(=O)Nc2cccnc2Cl)n1C,n,n,n,n,n,n,x,
Cn1c(=O)[nH]c(=O)c2c1nc(N1CCNCC1)n2Cc1ccccc1,n,n,n,n,n,n,x,
Cc1c(O)nc(SC2CC(=O)N(c3cc(Cl)cc(Cl)c3)C2=O)[nH]c1=O (stereo unspecified),n,n,n,n,n,n,x,
COc1ccc(N=[N+]([O-])c2ccc(OC)cc2)cc1,n,x,x,n,n,n,x,
Cc1ccc(C)c(N(CC(=O)NC(C)(C)C)C(=O)CCC(=O)Nc2nccs2)c1,n,n,n,n,n,n,x,
CCOc1ccc(NC(=O)Cn2sc3nc(C)cc(C)c3c2=O)cc1,n,n,n,104,38,n,90,Diaphorase 10uM=n;Diaph ctr 30uM=n;CXCR6 antag conf=n
CCCN(Cc1cc2ccc(C)cc2[nH]c1=O)C(=O)c1ccccn1,n,n,n,96.0,n,n,69.3,Diaphorase 10uM=50.2;Diaph ctr 30uM=50.4
Cc1nn(CCC(N)=S)c2nc(-c3cccs3)cc(C(F)(F)F)c12,n,n,n,62,n,n,n,
Cc1cc(C)c2c(=O)n(CC(=O)N3CCC(Cc4ccccc4)CC3)sc2n1,x,n,n,x,x,x,x,
O=S(=O)(NCc1csc(-c2ccccc2)n1)c1ccc(Cl)s1,n,n,n,99.3,n,n,47.6,Diaphorase 10uM=n;Diaph ctr 30uM=n
CC(C)(C)OC(=O)C[C@@H]1C/C=C\C[C@H](CC(=O)N[C@H](CO)Cc2ccccc2)C(=O)N2CCC[C@H]2COC1=O,n,n,n,n,n,n,x,
CC1CN(C(=O)COC(=O)c2cc(=O)[nH]c3ccccc23)CC(C)O1 (stereo unspecified),x,x,x,n,n,x,x,
SMILES,B2AR ag,APJ agonist,APJ antagonist,PfGluPho inh,CXCR6 inh,CCR6 antag,PfG6PD confirm,others
c1ccc(-c2nnc3sc(-c4ccncc4)nn23)cc1,n,n,n,n,n,n,x,
Cc1ccc(NC(=O)CCCn2nc(C)c3c(C)n(-c4ccccc4)nc3c2=O)cc1C,n,n,n,64,n,n,n,
COc1cc(Br)c(C(=O)c2nccc3cc(OC)c(OC)cc23)cc1OC,n,n,n,88.2,n,n,n,
CCOC(=O)c1sc(=S)n(-c2cc(OC)ccc2OC)c1N,n,n,n,78,n,n,n,
O=C1C=CC(=O)N1c1ccc2c(c1)C(NC(=O)C(F)(F)F)c1ccccc1-2 (stereo unspecified),n,x,x,98,79,108,51,Diaphorase 10uM=n;Diaph ctr 30uM=n;CXCR6 antag conf=n
C(=N\NC1=Nc2cccc3cccc1c23)/c1ccccc1,n,n,n,66,n,n,n,
COc1cccc(N2CCN(S(=O)(=O)c3ccc4ccccc4c3)CC2)c1,n,n,n,n,n,n,x,
O=C1NC(=O)C(Cc2ccc(Cl)cc2)(c2ccccc2)N1 (stereo unspecified),n,x,x,68,n,n,n,
CN(C)c1ccc(/C=C2\CCC/C(=C\c3ccccc3)C2=O)cc1,n,x,x,n,n,n,x,
CCOC(=O)c1ccc(N2CSC3=C(C#N)C(c4cccs4)CC(=O)N3C2)cc1 (stereo unspecified),n,n,n,n,n,n,x,
O=C1C(c2cc(=O)c3ccccc3[nH]2)=C(O)c2ccccc21,n,n,n,82.9,n,n,65.2,Diaphorase 10uM=50.5;Diaph ctr 30uM=n
Cc1ccc(N(CC(=O)N/N=C/c2cccc(Br)c2)S(C)(=O)=O)cc1,n,x,x,115,n,n,86,Diaphorase 10uM=79;Diaph ctr 30uM=71
CCOC(=O)C(C)On1c(-c2ccccc2)nc2ccc([N+](=O)[O-])cc21 (stereo unspecified),n,n,n,62,n,n,n,
Cn1ncc(N=Cc2ccccc2)c1C(N)=O,n,n,n,n,n,n,x,
C=CCc1c(C)nc(C)nc1N/N=C/c1ccccc1O,n,n,n,68.5,n,n,n,
Cc1ccc(C(=O)Nc2ccc(NC(=O)c3cccs3)cc2)cc1[N+](=O)[O-],n,n,n,n,n,n,x,
